Reference: ChEMBL document CHEMBL3621107, “Ring fusion strategy for synthesis and lead optimization of sulfur-substituted anthra[1,2-c][1,2,5]thiadiazole-6,11-dione derivatives as promising scaffold of antitumor agents” (Eur J Med Chem, 2015)

How the values were obtained:
Assay type in all cases: functional
[1] = system: MDA-MB-231; test: Cytotoxicity against human MDA-MB-231 cells assessed as cell growth at 10 uM after 48 hrs by SRB assay relative to control; details: MDA-MB-231, 48 h, read-out: Activity
Summary of the method: (§1)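 First-stage NCI DTP one-dose screen against the 60 human tumour cell line panel. Compounds were tested at a single 10 μM level, and results are given as growth percentage.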

[2] = system: COLO 205; test: Cytotoxicity against human COLO205 cells assessed as cell growth at 10 uM after 48 hrs by SRB assay relative to control; details: COLO 205, 48 h, read-out: Activity
Summary of the method: (§2)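 First-stage NCI-60 screen by the NCI Developmental Therapeutics Program. Each compound was tested once at a single concentration of 10 μM against the 60-cell-line panel. Growth percentage was reported for each cell line.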

[3] = system: RXF 393; test: Cytotoxicity against human RXF393 cells assessed as cell growth at 10 uM after 48 hrs by SRB assay relative to control; details: RXF 393, 48 h, read-out: Activity; summary of the method: as §1
[4] = system: NCI-H226; test: Cytotoxicity against human NCI-H226 cells assessed as cell growth at 10 uM after 48 hrs by SRB assay relative to control; details: NCI-H226, 48 h, read-out: Activity; summary of the method: as §1
[5] = system: K562; test: Cytotoxicity against human K562 cells assessed as cell growth at 10 uM after 48 hrs by SRB assay relative to control; details: K562, 48 h, read-out: Activity; summary of the method: as §2
[6] = system: LOX IMVI; test: Cytotoxicity against human LOXIMVI cells assessed as cell growth at 10 uM after 48 hrs by SRB assay relative to control; details: read-out: Activity; summary of the method: as §2
[7] = system: T47D; test: Cytotoxicity against human T47D cells assessed as cell growth at 10 uM after 48 hrs by SRB assay relative to control; details: read-out: Activity
Summary of the method: (§3)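 NCI-60 one-dose screen run by NCI DTP: each cell line exposed to a single 10 µM dose, and percentage growth recorded against untreated growth.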

[8] = system: TK-10; test: Cytotoxicity against human TK10 cells assessed as cell growth at 10 uM after 48 hrs by SRB assay relative to control; details: TK-10, 48 h, read-out: Activity; summary of the method: as §3
[9] = system: SF-268; test: Cytotoxicity against human SF268 cells assessed as cell growth at 10 uM after 48 hrs by SRB assay relative to control; details: SF-268, 48 h, read-out: Activity; summary of the method: as §1
[10] = system: DU-145; test: Cytotoxicity against human DU145 cells assessed as cell growth at 10 uM after 48 hrs by SRB assay relative to control; details: DU-145, 48 h, read-out: Activity; summary of the method: as §2
[11] = system: NCI-H522; test: Cytotoxicity against human NCI-H522 cells assessed as cell growth at 10 uM after 48 hrs by SRB assay relative to control; details: NCI-H522, 48 h, read-out: Activity; summary of the method: as §1
[12] = system: HCT-116; test: Cytotoxicity against human HCT116 cells assessed as cell growth at 10 uM after 48 hrs by SRB assay relative to control; details: HCT-116, 48 h, read-out: Activity; summary of the method: as §2
[13] = Cytotoxicity against human Hs578T cells assessed as cell growth at 10 uM after 48 hrs by SRB assay relative to control; details: Hs-578T, read-out: Activity; summary of the method: as §2
[14] = system: M14; test: Cytotoxicity against human M14 cells assessed as cell growth at 10 uM after 48 hrs by SRB assay relative to control; details: M14, 48 h, read-out: Activity; summary of the method: as §2
[15] = system: NCI-H460; test: Cytotoxicity against human NCI-H460 cells assessed as cell growth at 10 uM after 48 hrs by SRB assay relative to control; details: NCI-H460, 48 h, read-out: Activity; summary of the method: as §1
[16] = system: UACC-257; test: Cytotoxicity against human UACC257 cells assessed as cell growth at 10 uM after 48 hrs by SRB assay relative to control; details: UACC-257, 48 h, read-out: Activity; summary of the method: as §3
[17] = system: SNB-75; test: Cytotoxicity against human SNB75 cells assessed as cell growth at 10 uM after 48 hrs by SRB assay relative to control; details: SNB-75, 48 h, read-out: Activity; summary of the method: as §3
[18] = system: OVCAR-8; test: Cytotoxicity against human OVCAR8 cells assessed as cell growth at 10 uM after 48 hrs by SRB assay relative to control; details: OVCAR-8, 48 h, read-out: Activity; summary of the method: as §1
[19] = system: OVCAR-3; test: Cytotoxicity against human OVCAR3 cells assessed as cell growth at 10 uM after 48 hrs by SRB assay relative to control; details: OVCAR-3, 48 h, read-out: Activity; summary of the method: as §1
[20] = system: A549; test: Cytotoxicity against human A549 cells assessed as cell growth at 10 uM after 48 hrs by SRB assay relative to control; details: A549, 48 h, read-out: Activity; summary of the method: as §2
[21] = system: SK-MEL-2; test: Cytotoxicity against human SK-MEL-2 cells assessed as cell growth at 10 uM after 48 hrs by SRB assay relative to control; details: SK-MEL-2, 48 h, read-out: Activity; summary of the method: as §1
[22] = system: UO-31; test: Cytotoxicity against human UO31 cells assessed as cell growth at 10 uM after 48 hrs by SRB assay relative to control; details: UO-31, 48 h, read-out: Activity; summary of the method: as §3
[23] = system: HCT-15; test: Cytotoxicity against human HCT15 cells assessed as cell growth at 10 uM after 48 hrs by SRB assay relative to control; details: HCT-15, 48 h, read-out: Activity; summary of the method: as §2
[24] = system: NCI-H23; test: Cytotoxicity against human NCI-H23 cells assessed as cell growth at 10 uM after 48 hrs by SRB assay relative to control; details: NCI-H23, 48 h, read-out: Activity; summary of the method: as §1
[25] = system: SF-295; test: Cytotoxicity against human SF295 cells assessed as cell growth at 10 uM after 48 hrs by SRB assay relative to control; details: SF-295, 48 h, read-out: Activity; summary of the method: as §1
[26] = system: MDA-MB-435; test: Cytotoxicity against human MDA-MB-435 cells assessed as cell growth at 10 uM after 48 hrs by SRB assay relative to control; details: MDA-MB-435, 48 h, read-out: Activity; summary of the method: as §1
[27] = system: SF-539; test: Cytotoxicity against human SF539 cells assessed as cell growth at 10 uM after 48 hrs by SRB assay relative to control; details: SF-539, 48 h, read-out: Activity; summary of the method: as §1
[28] = system: SK-MEL-5; test: Cytotoxicity against human SK-MEL-5 cells assessed as cell growth at 10 uM after 48 hrs by SRB assay relative to control; details: SK-MEL-5, 48 h, read-out: Activity; summary of the method: as §1
[29] = system: ACHN; test: Cytotoxicity against human ACHN cells assessed as cell growth at 10 uM after 48 hrs by SRB assay relative to control; details: read-out: Activity; summary of the method: as §2
[30] = system: SK-OV-3; test: Cytotoxicity against human SKOV3 cells assessed as cell growth at 10 uM after 48 hrs by SRB assay relative to control; details: SK-OV-3, 48 h, read-out: Activity; summary of the method: as §1
[31] = system: HOP-92; test: Cytotoxicity against human HOP92 cells assessed as cell growth at 10 uM after 48 hrs by SRB assay relative to control; details: HOP-92, 48 h, read-out: Activity; summary of the method: as §2
[32] = system: A498; test: Cytotoxicity against human A498 cells assessed as cell growth at 10 uM after 48 hrs by SRB assay relative to control; details: A498, 48 h, read-out: Activity; summary of the method: as §2

SMILES	growth at 10 µM [1]	growth at 10 µM [2]	growth at 10 µM [3]	growth at 10 µM [4]	growth at 10 µM [5]	growth at 10 µM [6]	growth at 10 µM [7]	growth at 10 µM [8]	growth at 10 µM [9]	growth at 10 µM [10]	growth at 10 µM [11]	growth at 10 µM [12]	growth at 10 µM [13]	growth at 10 µM [14]	growth at 10 µM [15]	growth at 10 µM [16]	growth at 10 µM [17]	growth at 10 µM [18]	growth at 10 µM [19]	growth at 10 µM [20]	also measured
Cc1cccc(C)c1Sc1cc2c(c3nsnc13)C(=O)c1ccccc1C2=O	30.6%	98.8%	76.2%	78.3%	43.1%	44.6%	66.8%	119%	79.5%	106%	61.4%	65%	82.4%	122%	87.4%	86.6%	69.4%	59%	1%	90.2%	growth at 10 µM [21]: 67.5%; growth at 10 µM [22]: 66.7%; growth at 10 µM [23]: 47.5%; growth at 10 µM [24]: 67.4%; growth at 10 µM [25]: 91.1%; growth at 10 µM [26]: 96.8%; growth at 10 µM [27]: 84.5%; growth at 10 µM [28]: 70.2%; growth at 10 µM [29]: 83.2%
COc1cccc(Sc2cc3c(c4nsnc24)C(=O)c2ccccc2C3=O)c1	87.1%	110%	124%	95.3%	38.5%	71%	69.1%	131%	89.8%	98.9%	82.4%	85.7%	93.8%	94.2%	100%	104%	81.8%	97.3%	85.8%	110%	growth at 10 µM [30]: 110%; growth at 10 µM [21]: 82.6%; growth at 10 µM [22]: 75.5%; growth at 10 µM [23]: 71.9%; growth at 10 µM [31]: 101%; growth at 10 µM [24]: 76.4%; growth at 10 µM [32]: 83.7%; growth at 10 µM [26]: 72.5%; growth at 10 µM [27]: 107%; growth at 10 µM [28]: 100%; growth at 10 µM [29]: 98.7%
